# Bioassay records (PubChem BioAssay)
# UPR CHOP act = activators of apoptotic arm of unfolded protein response (CHOP); CHO-CHOP luciferase reporter, UPR activation, luminescence; percent of tunicamycin response over DMSO baseline; AID 449763; activation, % at 10 µM; 330,000 compounds, 0.34% hits;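 active = at 10 µM dose, activation of 40% or more, normalized to positive control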
#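 Assay system: CHO-CHOP cells, stable luciferase reporter of PERK-eIF2a-CHOP signalling / Buffer or medium: F12 plus 10% serum / Compound dosing: one dose, 10 µM in 0.5% DMSO / Times: 6 h compound treatment, 37 °C / Technique: luciferase luminescence / Read-out: % reporter activation, DMSO baseline versus tunicamycin full activation / Benchmarks: tunicamycin and DMSO controls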
# Mdm2-MdmX inh = disrupts the human Mdm2-MdmX interaction; O15151+Q00987; SaOS-2 split-luciferase Mdm2/MdmX complementation, luminescence; inhibition, % at 8 µM; 330,000 compounds, 3% hits;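 active = inhibition of at least 50% at 8 µM in the primary screen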
# UBC13 inh = blocks human UBC13 polyubiquitin chain formation; 330,000 compounds, 0.47% hits; AID 485273; inhibition, % at 20 µM; P61088; TR-FRET; in the data active = inhibition above about 45%, passing the limit was not always enough
# Target sequence (P61088 whole entry, looked up): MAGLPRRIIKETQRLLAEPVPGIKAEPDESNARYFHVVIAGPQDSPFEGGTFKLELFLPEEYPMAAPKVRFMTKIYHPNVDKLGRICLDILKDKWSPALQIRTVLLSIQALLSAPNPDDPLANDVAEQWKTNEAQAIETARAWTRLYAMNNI
# XBP1 UPR activ = adaptive UPR (XBP1) activation | 330,000 compounds, 0.33% hits | CHO-XBP1 luciferase reporter, IRE1-XBP1 UPR activation, luminescence; percent of tunicamycin response, DMSO as zero | activation, % at 20 µM;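 active = versus positive control, 20 µM dose yields 30% or more activation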
#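 assay system = CHO-XBP1 luciferase reporter cells | amount = 1000 cells/well | buffer or medium = F12 plus 10% FBS | compound dosing = single point, 20 µM final compound, 1% DMSO | incubation = 16-18 h cell attachment at 37 °C, then 6 h compound exposure | detection = Steady-Glo luminescence read | controls = tunicamycin 10 µg/mL and vehicle-only wells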
# Apaf1 inhib = inhibitors of human Apaf-1 apoptosome; O14727; reconstituted apoptosome caspase-3 activity, DEVD-Rh110 fluorescence; inhibition, % at 20 µM; 330,000 compounds, 0.71% hits; active = inhibition of at least 40% at 20 µM
#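 System: reconstituted apoptosome with Apaf-1, cytochrome c, caspase-9, procaspase-3, dATP; Signal: Rh110 fluorescence intensity; Schedule: 30 min compound preincubation, 50 min activation, room temperature; Reagent: cytochrome c trigger plus (Z-DEVD)2-Rh110 caspase-3 substrate.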
# Casp3 UBC13 ctr = caspase-3 inhibition (UBC13 counter-screen). shares compounds with UBC13 inh. Recombinant caspase-3, Caspase-Glo 3/7 luminescence, 60 min. inhibition, % at 20 µM. 1,400 compounds, 4% hits;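 active = mean inhibition across replicates above about 26%, limit read from the data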
# Target sequence (P42574 whole entry, looked up): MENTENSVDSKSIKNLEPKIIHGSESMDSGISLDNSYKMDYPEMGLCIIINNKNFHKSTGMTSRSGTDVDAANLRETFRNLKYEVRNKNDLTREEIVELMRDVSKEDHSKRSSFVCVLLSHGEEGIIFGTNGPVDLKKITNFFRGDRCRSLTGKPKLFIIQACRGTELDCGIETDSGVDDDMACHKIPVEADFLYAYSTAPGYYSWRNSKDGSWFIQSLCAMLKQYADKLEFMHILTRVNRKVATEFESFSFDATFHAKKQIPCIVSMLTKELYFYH
# UBC13 confirm = confirmation of human UBC13 polyubiquitin inhibitors; 1,400 compounds, 68% hits; UBC13 polyubiquitination, TR-FRET, biochemical; inhibition, % at 10 µM; AID 488859; shares compounds with UBC13 inh; in the data active = inhibition above about 45%
# Numbers stand for hits; i = inactive; ? = inconclusive; nt = no result given. Most compounds without a hit are left out; they make up all but 4.1% or so of the library.
SMILES,UPR CHOP act,Mdm2-MdmX inh,UBC13 inh,XBP1 UPR activ,Apaf1 inhib,Casp3 UBC13 ctr,UBC13 confirm
Cc1ccc(S(=O)(=O)CCC(=O)N(CCN2CCOCC2)c2nc3ccccc3s2)cc1,i,i,i,i,i,nt,nt
O=C(CN1C(=O)S/C(=C\C=C\c2ccccc2)C1=O)N1CCCCC1,i,i,i,i,i,nt,nt
COc1ccc(Br)cc1/C=N/NC(=O)c1ccco1,i,i,i,i,i,nt,nt
CC(=O)NC(CC(=O)NC(C)c1ccc(Cl)cc1Cl)c1ccccc1 (stereo unspecified),i,i,i,i,i,nt,nt
CCCCN(CC(=O)NCc1ccc(F)cc1)C(=O)c1ccco1,i,i,i,i,i,nt,nt
Cc1ccc(C)c(S(=O)(=O)c2c[nH]c(=S)[nH]c2=O)c1,i,i,45,i,i,i,?
COc1ccccc1NC(=O)NC1(C(=O)N2CCN(C)CC2)CCCCC1,i,i,i,i,i,nt,nt
CCc1ccc(C2NC(=S)NC3=C2C(=O)CCC3)cc1 (stereo unspecified),i,i,i,i,i,nt,nt
O=C(COc1ccc(Cl)cc1)NNC(=O)c1ccccn1,i,i,71,i,i,i,97
C#CCOCCOCCOCCNc1nc(N2CCN(C(=O)[C@H](CCCCN)n3cc([C@@H](N)CO)nn3)CC2)nc(N2CCN(C(=O)[C@H](CCCCN)n3cc([C@@H](N)CC(C)C)nn3)CC2)n1,i,i,73,i,i,i,66
CCC(=O)NC(=S)NNC(=O)c1ccc(O)cc1,i,i,86,i,i,i,101
Oc1ccc2ccccc2c1CN1CCN(c2ccccc2)CC1,i,i,i,i,i,nt,nt
CC1(C)CC(=O)C2=C(C1)N(c1ccccc1)C(=O)C2(O)C(F)(F)F (stereo unspecified),i,i,i,i,i,nt,nt
CCc1ccc(-n2c(=O)c3c(C)c(C)sc3n(CC(=O)NCC3CCCO3)c2=O)cc1 (stereo unspecified),i,i,i,i,i,nt,nt
Cc1nn(-c2ccccc2)c(C)c1/C=N/NC(=O)CSc1nnc(SCc2cccc3ccccc23)s1,i,i,i,i,i,nt,nt
COc1ccc(Cl)cc1/C=N/NC(=O)c1c(-c2ccccc2)noc1C,i,i,56,i,i,i,i
Cc1cc(C)c2cc(C(=O)Nc3ccccc3)[nH]c2c1,i,i,i,i,i,nt,nt
COc1ccc(N(C(=O)c2snc(C(N)=O)c2N)C(C(=O)NC2CCCCC2)c2ccc(C)o2)cc1 (stereo unspecified),i,i,60,i,i,i,55
CCCC(NC(=O)c1c(C)noc1C)C12CC3CC(CC(C3)C1)C2 (stereo unspecified),i,i,i,i,i,nt,nt
O=C(COC(=O)c1ccc(O)cc1O)NCCN1C(=O)CSC1=O,i,i,i,i,i,nt,nt
Cc1ccc(C(=O)NCCN2C3=NC[C@H](Cc4ccc(O)cc4)N3C[C@H]2Cc2ccc(O)cc2)cc1Br,i,i,55,i,i,i,i
Cc1ccccc1-n1nnnc1SCC(=O)c1c(N)n(C2CC2)c(=O)[nH]c1=O,i,i,i,i,i,nt,nt
CCN1CCN(Cc2ccc(NC(=O)c3ccc(C)c(NC(=O)c4ccnnc4)c3)cc2C(F)(F)F)CC1,i,i,i,i,i,nt,nt
CCOC(=O)c1c(C(C)(C)C)oc2ccc(O)cc12,i,i,55,i,i,i,54
OCC[C@H]1C[C@@H](O)[C@H](O)[C@]2(Cc3ccccc3CCO2)O1,i,i,i,i,i,nt,nt
SMILES,UPR CHOP act,Mdm2-MdmX inh,UBC13 inh,XBP1 UPR activ,Apaf1 inhib,Casp3 UBC13 ctr,UBC13 confirm
COc1ccc(NC(=S)NNC(=O)c2nnn(-c3ccccc3)c2C)cc1,i,i,59,i,i,i,82
NS(=O)(=O)c1ccc(CCNC(=O)C2CCN(c3ncnc4c3nc3n4CCCCC3)CC2)cc1,i,i,55,i,i,i,59
NCCCCc1ccc2ccc3cccc4ccc1c2c34,i,i,49,i,i,i,85
NC(=S)N=Nc1c(O)n(Cc2ccc(Br)cc2)c2ccccc12,i,i,46,i,i,i,i
COc1ccc(C(=O)NCCCn2nc(C)cc2C)cc1S(=O)(=O)N1CCOCC1,i,i,i,i,i,nt,nt
Cn1nc([N+](=O)[O-])nc1N1CCOCC1,i,i,i,i,i,nt,nt
COc1ccc2c(c1)C1(Nc3ccccc3-c3nc4ccccc4n31)C(=O)N2 (stereo unspecified),i,i,i,i,i,nt,nt
O=C(C1=C[C@@H](c2coc3ccccc3c2=O)C[C@@H](OCc2ccc(CO)cc2)O1)N1CCN(Cc2ccc3c(c2)OCO3)CC1,i,i,76,i,i,i,57
CCOC(=O)c1nn(-c2ccccc2)c(=O)cc1OCC(=O)Nc1cc(C)ccc1OC,i,i,48,i,i,i,?
COc1ccccc1-c1cn[nH]c1-c1ccc(OCc2ccc(F)cc2)cc1O,i,i,i,i,i,nt,nt
COC(=O)c1sccc1NC(=O)c1cc2c(s1)CCCC2,i,i,46,i,i,58,i
COc1cc(CN2CCNC(=O)C2CC(=O)N(C)CCN2CCOCC2)cc(OC)c1 (stereo unspecified),i,i,i,i,i,nt,nt
COc1cc(C2NC(=O)NC(C)=C2[N+](=O)[O-])cc(OC)c1OC (stereo unspecified),i,i,i,i,i,nt,nt
COc1ccc2[nH]cc(CCNC(=O)Nc3ccccc3)c2c1,i,i,52,i,i,i,i
CCSc1nc(-c2ccccc2)c2cc(Cl)ccc2n1,i,i,49,i,i,i,?
NC(=O)c1nsc(C(=O)N(c2cccc(F)c2)C(C(=O)NC2CCCC2)c2ccc(O)cc2)c1N (stereo unspecified),i,i,48,i,i,i,51
CCOC(=O)c1ccc(NC(=O)c2nc[nH]c2C(=O)NC2CCN(C(=O)OC(C)(C)C)CC2)cc1,i,i,92,i,i,i,92
